CAL PDZ FP-1: blocks peptide binding to the human CAL PDZ domain; Q9HD26; purified CAL PDZ, TMR-peptide fluorescence polarization, 1 h; inhibition, % at 24.9 µM; 300,000 tested, 0.92% active; AID 602252;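 active means mean inhibition of at least 30% with at least half of replicates also reaching 30%; inconclusive means no clear call, values can overlap the other calls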
miR-122 sensor: miR-122 inhibition in Huh7 cells | Huh7 miR-122 Renilla luciferase sensor, 48 h; neutral wells = 0, positive control = 100 | AID 602342 | activation (reporter increase), % at 12.5 µM | 340,000 tested, 0.3% active;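 active means mean replicate activation score at least 90 and every replicate individually at or above 90; inconclusive means only one of the two criteria met; inactive means neither criterion met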;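 further: higher luciferase means less miR-122 activity so hits act as miR-122 inhibitors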
Keap1-Nrf2 PPI: inhibitors of human Keap1-Nrf2 protein-protein interaction | Q14145 | 340,000 tested, 0.15% active | inhibition, % at 9.4 µM | Keap1 Kelch-Nrf2 peptide fluorescence polarization, 1536-well; in the data active means inhibition above about 12%; inconclusive means no clear call, values can overlap the other calls; inactive means below about 7.3%;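 further: human Keap1 Kelch domain with fluorescein labeled Nrf2 9mer peptide probe; higher means more block of Keap1 binding to Nrf2 peptide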
Target sequence (Q14145 whole entry, looked up, the tested form may be a part): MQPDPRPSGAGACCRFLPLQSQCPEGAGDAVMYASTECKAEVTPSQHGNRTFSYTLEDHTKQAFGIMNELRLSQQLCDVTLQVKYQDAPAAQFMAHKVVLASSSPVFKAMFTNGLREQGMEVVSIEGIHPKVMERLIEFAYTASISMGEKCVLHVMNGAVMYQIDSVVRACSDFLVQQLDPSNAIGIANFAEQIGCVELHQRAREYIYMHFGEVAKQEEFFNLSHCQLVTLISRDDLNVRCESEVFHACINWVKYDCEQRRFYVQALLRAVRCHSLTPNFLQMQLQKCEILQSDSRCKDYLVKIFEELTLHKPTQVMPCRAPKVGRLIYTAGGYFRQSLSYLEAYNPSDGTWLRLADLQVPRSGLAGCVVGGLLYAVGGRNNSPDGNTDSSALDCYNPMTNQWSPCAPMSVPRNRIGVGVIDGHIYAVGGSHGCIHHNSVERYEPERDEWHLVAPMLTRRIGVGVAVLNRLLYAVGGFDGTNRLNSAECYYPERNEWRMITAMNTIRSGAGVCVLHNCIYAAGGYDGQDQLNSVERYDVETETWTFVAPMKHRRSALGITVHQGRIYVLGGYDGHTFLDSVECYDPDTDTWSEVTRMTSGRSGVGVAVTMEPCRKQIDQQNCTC
LANA DNA inh: KSHV C-LANA DNA binding inhibition; inhibition, % at 9 µM; MBP-C-LANA/FAM-LBS DNA binding, fluorescence polarization; 340,000 tested, 0.078% active;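 active means highest replicate inhibition at or above 60% at 9 µM, even if other replicates fall short; inactive means all replicates below 60% inhibition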
CAL PDZ FP-2: blocks peptide binding to human CAL PDZ domain. Q9HD26. purified CAL PDZ, TMR-peptide fluorescence polarization, 1 h. inhibition, % at 20 µM. 330,000 tested, 0.02% active. AID 504414;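 active means highest replicate inhibition of at least 40%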
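System: tagged CAL PDZ domain. Schedule: 1 h room-temperature incubation prior to read. Signal: fluorescence polarization (mP). Measure: percent inhibition from loss of millipolarization.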
Hits are given with their value; [ ] = remark or other dose. A selection: hits, their analogues and other compounds. The true share with any hit is near 1.1%.

For COc1ccc(S(=O)(=O)N(C)C[C@H]2OCCCC[C@H](C)Oc3ccc(NC(=O)C4CCCCC4)cc3C(=O)N([C@H](C)CO)C[C@H]2C)cc1 the results were miR-122 sensor inactive.
CCOc1ccc(S(=O)(=O)Nc2cc(NS(=O)(=O)c3ccc(OCC)cc3)cc(C(=O)O)c2)cc1 was read as CAL PDZ FP-1 inactive, Keap1-Nrf2 PPI 22, LANA DNA inh inactive and CAL PDZ FP-2 inactive.
For C[C@H](CO)N1C[C@H](C)[C@@H](CN(C)C(=O)Nc2ccccc2)OCCCC[C@H](C)Oc2ccc(NC(=O)Nc3ccc4c(c3)OCO4)cc2C1=O the results were miR-122 sensor inactive.
Screening CN(CC(=O)Nc1ccc(F)cc1)C(=O)c1cn(-c2ccccc2)nc1-c1cccs1 returned CAL PDZ FP-1 31.4, miR-122 sensor inactive, Keap1-Nrf2 PPI inactive, LANA DNA inh inactive and CAL PDZ FP-2 inactive.
CCOC(=O)Nc1ccc(NS(=O)(=O)c2ccc(C)cc2)cc1 was read as CAL PDZ FP-1 inconclusive, miR-122 sensor 206, Keap1-Nrf2 PPI inactive, LANA DNA inh inactive and CAL PDZ FP-2 inactive.
CO[C@H]1CN(C)C(=O)c2ccc(NC(=O)c3ccc(F)cc3)cc2OC[C@@H](C)N(C(=O)CN(C)C)C[C@H]1C was read as miR-122 sensor inactive.
Screening COc1ccc(NS(=O)(=O)c2cc(C)ccc2OC)cc1OC returned CAL PDZ FP-1 inactive, miR-122 sensor 95, Keap1-Nrf2 PPI inactive, LANA DNA inh inactive and CAL PDZ FP-2 inactive.
Cc1ccccc1NC(=O)Nc1ccc2c(c1)C(=O)N(C)[C@H]1CC[C@@H](CC(=O)NCC3CC3)O[C@H]1CO2 was read as miR-122 sensor 218[16.7 µM].
For O=C(NCCc1ccccc1F)c1ccc2c(c1)OCCO2 the results were CAL PDZ FP-1 47, miR-122 sensor inactive, Keap1-Nrf2 PPI inactive, LANA DNA inh inactive and CAL PDZ FP-2 inactive.
CN1C(=O)c2cc(NC(=O)Cc3cccs3)ccc2OC[C@@H]2O[C@H](CC(=O)NCC3CCCCC3)CC[C@@H]21 was read as miR-122 sensor 154[16.7 µM].
For CC(C)CC1NC(=O)N(CC(=O)NC2CCCCC2)C1=O (configuration not stated) the results were CAL PDZ FP-1 inactive, miR-122 sensor inactive, Keap1-Nrf2 PPI inactive, LANA DNA inh inactive and CAL PDZ FP-2 inactive.
COc1ccc(S(=O)(=O)N(C)C[C@H]2OCCCC[C@@H](C)Oc3ccc(NC(=O)CCC(F)(F)F)cc3C(=O)N([C@@H](C)CO)C[C@@H]2C)cc1 was read as miR-122 sensor inactive.
Screening O=C(/C=C/c1ccco1)NC(=S)Nc1cccc(-c2nc3ccccc3o2)c1 returned CAL PDZ FP-1 inactive, miR-122 sensor 130, Keap1-Nrf2 PPI inactive, LANA DNA inh inactive and CAL PDZ FP-2 inactive.
For CN(C)CCC(C(=O)c1ccccc1)c1ccncc1 (configuration not stated) the results were CAL PDZ FP-1 inactive, miR-122 sensor inactive, Keap1-Nrf2 PPI inactive, LANA DNA inh inactive and CAL PDZ FP-2 inactive.
`Cc1ccc(S(=O)(=O)N(C)C[C@H]2Oc3ccc(NS(=O)(=O)c4ccc(F)cc4)cc3CC(=O)N([C@H](C)CO)C[C@H]2C)cc1` gave miR-122 sensor inactive.
CCCNC(=O)[C@@H]1[C@@H](CO)[C@@H]2Cn3c(ccc(-c4ccccc4OC)c3=O)[C@@H]2N1CC was read as miR-122 sensor inactive.
`Cn1c(N)c(C(=O)COC(=O)c2ncc(Cl)c(Cl)c2Cl)c(=O)n(C)c1=O` gave CAL PDZ FP-1 55, miR-122 sensor inactive, Keap1-Nrf2 PPI inactive, LANA DNA inh inactive and CAL PDZ FP-2 inactive.
O=C(O)c1ccc(CNC(=O)c2ccccc2NC(=O)c2ccc([N+](=O)[O-])cc2)cc1 was read as CAL PDZ FP-1 49.5, Keap1-Nrf2 PPI inactive and LANA DNA inh inactive.
`Cc1ccc(S(=O)(=O)Nc2cccc3c2O[C@@H](CN(C)C(=O)Nc2ccc(C(F)(F)F)cc2)[C@H](C)CN([C@H](C)CO)C3=O)cc1` gave miR-122 sensor inactive.
Screening CC1(C)Cc2c(sc3c2c(=N)n(Cc2ccco2)c(=O)n3Cc2ccc(F)cc2)CO1 returned CAL PDZ FP-1 inactive, miR-122 sensor inactive, Keap1-Nrf2 PPI inactive, LANA DNA inh inactive and CAL PDZ FP-2 inactive.
Cc1ccc2c(c1)C(=O)CCN2 was read as CAL PDZ FP-1 inactive, miR-122 sensor inactive, Keap1-Nrf2 PPI inactive, LANA DNA inh inactive and CAL PDZ FP-2 inactive.
Screening C[C@@H]1CN([C@H](C)CO)C(=O)c2cccc(N(C)C)c2O[C@H]1CN(C)Cc1ccc(-c2ccccc2)cc1 returned miR-122 sensor inactive.
CN(C(=O)COC(=O)c1ccc(S(=O)(=O)N2CCOCC2)cc1)c1ccccc1 was read as CAL PDZ FP-1 45, miR-122 sensor inactive, Keap1-Nrf2 PPI inactive, LANA DNA inh inactive and CAL PDZ FP-2 inactive.
Screening COc1ccc(NC(=O)Nc2ccc3c(c2)C(=O)N([C@@H](C)CO)C[C@H](C)[C@@H](CN(C)Cc2ccc(C(F)(F)F)cc2)O3)cc1 returned miR-122 sensor inactive.
`C[C@@H]1CCCCO[C@H](CN(C)Cc2ccc(C(=O)O)cc2)[C@@H](C)CN([C@H](C)CO)C(=O)c2cc(NC(=O)Cc3ccccc3)ccc2O1` gave miR-122 sensor inactive.
CCNC(=O)C[C@@H]1CC[C@H]2[C@@H](COC[C@H](O)CN2C(=O)C2CCOCC2)O1 was read as miR-122 sensor inactive.
C[C@@H]1CN([C@H](C)CO)C(=O)c2cc(NC(=O)Nc3ccc(C(F)(F)F)cc3)ccc2O[C@H]1CN(C)Cc1ccc(Cl)c(Cl)c1 was read as CAL PDZ FP-1 37, miR-122 sensor inactive, Keap1-Nrf2 PPI inactive, LANA DNA inh inactive and CAL PDZ FP-2 inactive.
For O=[N+]([O-])c1ccc(NN=Cc2ccc(O)cc2O)nc1 the results were CAL PDZ FP-1 47.8, miR-122 sensor inactive, Keap1-Nrf2 PPI inactive, LANA DNA inh inactive and CAL PDZ FP-2 inactive.
For CCC1CCC2(CC1)NC(=O)N(CC(=O)Nc1ccc(OC)c(Cl)c1)C2=O (configuration not stated) the results were CAL PDZ FP-1 81, miR-122 sensor inactive, Keap1-Nrf2 PPI inactive, LANA DNA inh inactive and CAL PDZ FP-2 inactive.
For O=C(OCC(=O)N1CCN(C(=O)c2ccco2)CC1)c1cc(S(=O)(=O)Nc2ccc(Cl)cc2)ccc1O the results were CAL PDZ FP-1 53, Keap1-Nrf2 PPI inactive, LANA DNA inh inactive and CAL PDZ FP-2 inactive.
O=C(NCc1ccc2c(c1)OCO2)c1nc(Cn2ccc([N+](=O)[O-])n2)no1 was read as CAL PDZ FP-1 inactive, miR-122 sensor inactive, Keap1-Nrf2 PPI inactive, LANA DNA inh inactive and CAL PDZ FP-2 inactive.
Cc1ccc(C(=O)NCCN(C)C)c(C)c1 was read as CAL PDZ FP-1 inactive, miR-122 sensor inactive, Keap1-Nrf2 PPI inactive and LANA DNA inh inactive.
`O=C(/C=C/c1ccco1)NC(=S)Nc1ccc(N2CCOCC2)c(Cl)c1` gave miR-122 sensor 104, Keap1-Nrf2 PPI inactive, LANA DNA inh inactive and CAL PDZ FP-2 inactive.
Screening COc1cc(C2C=C(c3cccs3)Nc3ncnn32)cc(OC)c1OC (configuration not stated) returned CAL PDZ FP-1 33.2, Keap1-Nrf2 PPI 87.7, LANA DNA inh 120.8 and CAL PDZ FP-2 inactive.
CO[C@H]1CN(C)C(=O)c2cc(NS(C)(=O)=O)ccc2OC[C@@H](C)N(Cc2ccccn2)C[C@@H]1C was read as miR-122 sensor inactive.
